The source made the active and inactive calls. The rule behind the calls is not given here.
Key:
[1] = Cytotoxicity against human PANC1 cells in nutrient-deprived medium after 24 hrs by WST-8 assay; format: functional, PANC-1
Outline: (§1)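 PANC-1 cells were seeded at 1.5 × 10^4/well and grown 24 h in DMEM at 37 °C, 5% CO2. They were washed with D-PBS, then exposed to serial dilutions in DMEM or NDM for 24 h, with control and blank wells. Viability was read by WST-8 (10% in DMEM, 3 h, A450), averaged over three wells: (test−blank)/(control−blank)×100.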

PANC-1 [2] = assay: Ratio of arctigenin PC50 to compound PC50 for human PANC1 cells; format: functional
PANC-1 [3] = assay: Cytotoxicity against human PANC1 cells after 24 hrs by WST-8 assay in presence of DMEM; format: functional, cell-based; outline: as §1
Caspase-3 (Homo sapiens) [4] = biological target: T1, Caspase-3 (Homo sapiens) (UniProt P42574); assay: Induction of caspase3 (unknown origin) cleavage after 4 hrs by Western blotting analysis in presence of DMEM
T1 sequence (whole entry): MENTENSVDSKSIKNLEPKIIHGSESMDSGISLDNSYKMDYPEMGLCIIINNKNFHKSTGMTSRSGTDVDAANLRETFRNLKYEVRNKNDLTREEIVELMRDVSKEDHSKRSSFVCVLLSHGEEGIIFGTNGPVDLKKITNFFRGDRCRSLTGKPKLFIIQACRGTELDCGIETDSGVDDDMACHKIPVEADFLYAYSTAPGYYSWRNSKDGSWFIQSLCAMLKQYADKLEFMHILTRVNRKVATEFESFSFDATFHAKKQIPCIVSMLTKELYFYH
Outline: (§2)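 Proteins were separated by SDS-PAGE (0.1% SDS) and transferred to PVDF. Membranes were blocked, washed in PBS with 0.1% polysorbate 20, and incubated overnight at room temperature with primary antibodies. HRP-conjugated secondary antibody was applied for 45 min at room temperature, and bands were detected by enhanced chemiluminescence.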

Homo sapiens [5] = species on record: Homo sapiens; assay: Inhibition of AKT (unknown origin) phosphorylation at T308 at 1 to 100 uM after 4 hrs by Western blotting analysis in presence of nutrient-deprived medium; outline: as §2
Homo sapiens [6] = species on record: Homo sapiens; assay: Inhibition of AKT (unknown origin) phosphorylation at S437 at 1 to 100 uM after 4 hrs by Western blotting analysis in presence of nutrient-deprived medium; outline: as §2
PANC-1 [7] = assay: Induction of apoptosis in human PANC1 cells in nutrient-deprived medium assessed as cell swelling at 1 uM after 24 hrs by phase contrast microscopy relative to control; format: functional, cell-based
Outline: (§3)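 Cells were seeded at 1 × 10^6 per 60 mm dish and allowed to attach for 24 h. They were washed twice and treated with 1 µM in DMEM or NDM for 24 h. EB/AO dye mixture (100 µg/ml each, in PBS) was added, and cells were imaged in fluorescent and phase-contrast modes at 40× objective. AO marks viable cells green; EB marks late apoptotic/necrotic cells red.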

Caspase-3 (Homo sapiens) [8] = biological target: T1, Caspase-3 (Homo sapiens); assay: Induction of caspase3 (unknown origin) cleavage after 4 hrs by Western blotting analysis in presence of nutrient-deprived medium; outline: as §2
PANC-1 [9] = assay: Induction of apoptosis in human PANC1 cells in nutrient-deprived medium assessed as late apoptotic and necrotic cells at 1 uM after 24 hrs by ethidium bromide/acridine orange staining-based fluorescence microscopy relative to control; format: functional, cell-based; outline: as §3
Homo sapiens [10] = species on record: Homo sapiens; assay: Inhibition of AKT (unknown origin) phosphorylation at S437 at 100 uM after 4 hrs by Western blotting analysis in presence of DMEM; outline: as §2
PANC-1 [11] = assay: Induction of apoptosis in human PANC1 cells in nutrient-deprived medium assessed as disruption of cell organelles at 1 uM after 24 hrs by phase contrast microscopy relative to control; format: functional, cell-based; outline: as §3
Homo sapiens [12] = species on record: Homo sapiens; assay: Inhibition of AKT (unknown origin) phosphorylation at T308 at 100 uM after 4 hrs by Western blotting analysis in presence of DMEM; outline: as §2
PANC-1 [13] = assay: Induction of apoptosis in human PANC1 cells in nutrient-deprived medium assessed as rupture of cell membrane at 1 uM after 24 hrs by phase contrast microscopy relative to control; format: functional, cell-based; outline: as §3
PANC-1 [14] = assay: Induction of apoptosis in human PANC1 cells in nutrient-deprived medium assessed as translocation of phosphatidylserine to external surface at 1 uM after 12 hrs by Annexin V-FITC/propidium iodide staining-based fluorescence microscopy; format: functional, cell-based

SMILES | PC50 [1] | also measured
N/C(=N\NC(=S)N1CCOCC1)c1ccccn1 | 1.6 µM | –
N/C(=N\NC(=S)N1CCCCCC1)c1ccccn1 | 1.4 µM | –
N/C(=N\NC(=S)N1CCCCC1)c1ccccn1 | 1.6 µM | –
Cc1ccnc(/C(N)=N/NC(=S)N2CCCCCC2)c1 | 1.7 µM | –
Cc1ccnc(/C(N)=N/NC(=S)N2CCOCC2)c1 | 1.8 µM | –
Cc1ccnc(/C(N)=N/NC(=S)N2CCCC2)c1 | 0.37 µM | Ratio (PANC-1 [2]): 2
N/C(=N\NC(=S)N1CCCC1)c1ccccn1 | 0.78 µM | –
CC(=O)O[C@H]1C(=O)[C@@]2(C)[C@H]([C@H](OC(=O)c3ccccc3)[C@]3(O)C[C@H](OC(=O)[C@H](O)[C@@H](NC(=O)c4ccccc4)c4ccccc4)C(C)=C1C3(C)C)[C@]1(OC(C)=O)CO[C@@H]1C[C@@H]2O [PACLITAXEL] | >200 µM | –
Nc1ccn([C@@H]2O[C@H](CO)[C@@H](O)C2(F)F)c(=O)n1 [GEMCITABINE] | >200 µM | Activity (PANC-1 [3]): inactive
COc1cc(C[C@H]2C(=O)OC[C@@H]2Cc2ccc(OC)c(OC)c2)ccc1O [ARCTIGENIN] | 0.85 µM | –
Cc1ccnc(/C(N)=N/NC(=S)N2CCCCC2)c1 | 1.8 µM | –
N/C(=N\NC(=S)N1CCN(c2ccccn2)CC1)c1ccccn1 | 0.78 µM | Activity (Caspase-3 (Homo sapiens) [4]): Dose-dependent effect; inhibition (Homo sapiens [5]): inactive; inhibition (Homo sapiens [6]): inactive; Activity (PANC-1 [7]): Active; Activity (Caspase-3 (Homo sapiens) [8]): Dose-dependent effect; Activity (PANC-1 [9]): Active; inhibition (Homo sapiens [10]): inactive; Activity (PANC-1 [11]): Active; inhibition (Homo sapiens [12]): inactive; Activity (PANC-1 [13]): Active; Activity (PANC-1 [14]): Active
Cc1ccnc(/C(N)=N/NC(=S)N2CCN(c3ccccn3)CC2)c1 | 0.68 µM | –
N/C(=N\NC(=S)N1CCSCC1)c1ccccn1 | 1.9 µM | –
Cc1ccnc(/C(N)=N/NC(=S)N2CCSCC2)c1 | 1.9 µM | –
